# Screening results from PubChem BioAssay.
# PvdQ inh – P. aeruginosa PvdQ acylase inhibitors, primary screen, biochemical, fluorescence, plate reader and imaging, single point. 0.063% of 340,000 active. purified PvdQ acylase. AID 488965, 2010. inhibition, % at 10 µM; in the data active = inhibition above about 30%, passing the limit was not always enough;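 note: 0% = vehicle neutral wells and 100% = reference inhibitor wells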
# CAL PDZ FP-1 – CAL PDZ peptide-binding inhibitors, primary screen, biochemical, fluorescence polarization, Cer-tagged CAL PDZ, HTS; Golgi-associated PDZ and coiled-coil motif-containing protein (Homo sapiens), Q9HD26; purified CAL PDZ, TMR-peptide fluorescence polarization, 1 h; inhibition, % at 20 µM; 0.02% of 330,000 active; AID 504414, 2011;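 active = highest replicate inhibition of at least 40%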;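 note: plate controls were DMSO neutral control wells for no effect and unlabeled competitor peptide control wells for full effect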
#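 Control set: unlabelled peptide and DMSO controls / Material: purified CerCALP PDZ construct / Timing: 1 h incubation at room temperature before polarization reading / Doses: 20 µM, one dose / Detection: fluorescence polarization (mP)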
# Glyco luc inh – increase of ERlucT glycosylation luciferase signal, primary screen, N-linked glycosylation inhibitor project, D54 ERlucT cells, luminescence, set 2; D54 ERlucT glycosylation luciferase reporter, 24 h; percent of 100 nM tunicamycin response; reporter increase, % at 12.5 µM; 0.23% of 360,000 active;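 active = mean luciferase reporter signal, scaled so untreated is 0 and the glycosylation-blocking control 100, at or above a set limit in every replicate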;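 note: luciferase carries N-glycosylation sites so blocking glycosylation raises the light; 0% = median of neutral control wells and 100% = median of 100 nM tunicamycin wells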
# CAL PDZ FP-2 – untagged CAL PDZ binding inhibitors, primary screen, biochemical, fluorescence polarization, HTS; Golgi-associated PDZ and coiled-coil motif-containing protein (Homo sapiens), Q9HD26; 0.92% of 300,000 active; purified CAL PDZ, TMR-peptide fluorescence polarization, 1 h; inhibition, % at 24.9 µM;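 active = mean inhibition of at least 30% with at least half of replicates also reaching 30%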;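 note: 0% = DMSO neutral control and 100% = excess unlabeled competitor peptide PRC23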
# CDK5 p35 inh – inhibitors of human CDK5/p35 kinase, primary screen, biochemical, single concentration. 0.01% of 330,000 active. Cyclin-dependent kinase 5 (Homo sapiens) + Cyclin-dependent kinase 5 activator 1 (Homo …. Recombinant CDK5/p35, ADP-Glo luminescence, 60 min. AID 488839, 2010. inhibition, % at 10 µM;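 active = highest replicate inhibition of at least 50% and at least 75% of replicates reaching 50%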;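 note: plate controls were DMSO neutral control for no effect and GW8510 at 10 µM for full effect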
# Target sequence (Q00535 whole entry, looked up): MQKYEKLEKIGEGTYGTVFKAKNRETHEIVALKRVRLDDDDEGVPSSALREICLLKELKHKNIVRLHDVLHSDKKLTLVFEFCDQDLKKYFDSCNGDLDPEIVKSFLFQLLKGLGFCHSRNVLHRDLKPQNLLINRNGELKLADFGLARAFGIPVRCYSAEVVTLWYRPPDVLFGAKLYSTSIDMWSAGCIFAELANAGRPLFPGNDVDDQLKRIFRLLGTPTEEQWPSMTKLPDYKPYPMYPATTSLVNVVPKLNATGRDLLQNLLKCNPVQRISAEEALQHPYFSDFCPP
# Target sequence (Q15078 whole entry, looked up): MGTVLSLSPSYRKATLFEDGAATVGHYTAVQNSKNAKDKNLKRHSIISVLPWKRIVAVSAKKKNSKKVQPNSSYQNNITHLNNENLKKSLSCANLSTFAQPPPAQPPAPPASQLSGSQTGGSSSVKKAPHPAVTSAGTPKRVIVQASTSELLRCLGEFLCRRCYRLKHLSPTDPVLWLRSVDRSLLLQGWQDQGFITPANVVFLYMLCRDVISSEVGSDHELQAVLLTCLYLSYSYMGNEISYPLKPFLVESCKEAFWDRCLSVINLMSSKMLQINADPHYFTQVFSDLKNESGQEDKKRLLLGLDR
# Vif inh – HIV Vif self-association inhibitors, primary screen, imaging, HEK293T, single point. HEK293T cells, Vif self-association by quenched fluorescence, 24 h. inhibition, % at 7.49 µM. 0.35% of 340,000 active. AID 602346, 2012; in the data active = inhibition above about 50%, passing the limit was not always enough
# * marks the source's active call; other numbers are inactive results; ? = inconclusive; / = no result shown; + = active, no number; ! = a repeat was not active. Shown are actives, neighbours in structure and some others; about 1.4% of the full set was active somewhere.
SMILES,PvdQ inh,CAL PDZ FP-1,Glyco luc inh,CAL PDZ FP-2,CDK5 p35 inh,Vif inh
Cc1ccccc1N1CCN(C(=O)C2CCC(=O)N(C3CCCC3)C2)CC1 (stereo unspecified),-14.5,0.2,-1.5,78.7*,-0.9,7.7
Cc1ccc(S(=O)(=O)N2CCOCC2)cc1NC(=O)COC(=O)c1ccc(OCc2c(C)noc2C)cc1,-5.2,-1.1,1.4,4.4,-0.7,0.3
COCCOC(=O)c1c(C)nc(SCC(=O)Nc2cccc3ccccc23)c(C#N)c1-c1ccco1,6.6,0.4,0.0,-0.7,0.1,7.7
Cc1ccc(OCCSc2cc(C)nc(N)n2)cc1,8.6,0.5,-3.0,-3.0,-1.4,1.4
Cc1c(Cl)c([N+](=O)[O-])nn1CC(=O)N1CCN(Cc2ccccc2)CC1,-5.3,-0.3,4.2,/,0.2,2.0
COc1ccc(-n2c(=O)c3c4c(sc3n3c(=S)[nH]nc23)CCCC4)cc1,2.5,-0.7,-0.5,-5.1,0.0,-3.9
CC(C)(C)C(=O)O/N=C(\N)Cc1ccc(-c2csnn2)cc1,-18.5,-0.6,2.6,61.2*,0.5,6.6
Cc1ccc2cccc(CC(=O)NN)c2c1,/,/,1.4,/,/,4.8
O=C(COC(=O)CCSc1ccccc1)Nc1ccc(F)cc1Cl,9.4,-2.1,1.2,-3.6,-1.3,-1.7
COc1cc(C(=O)Nc2ccc3c(c2)N(C(=O)CN2CCN(C)CC2)c2ccccc2CC3)cc(OC)c1OC,2.2,-2.0,8.2,-7.2,-0.1,11.0
N#Cc1ccc(OCC(=O)Nc2ccc3[nH]c(=O)[nH]c3c2)cc1,-1.7,0.3,3.9,/,0.5,1.6
COc1ccccc1-n1cc(-c2ccccc2)c2c(=S)nc[nH]c21,-3.2,-1.0,8.1,77.0*,2.1,-6.5
CN(CC(=O)O/N=C(\N)c1ccc([N+](=O)[O-])cc1)S(=O)(=O)c1ccc2ccccc2c1,-5.5,-1.7,5.4,-1.1,-0.5,58.9*
CCCN(C(=O)CSCc1ccc(C)cc1)c1c(N)n(Cc2ccccc2)c(=O)[nH]c1=O,/,/,1.2,/,/,-7.7
Cc1ccc(C(=O)OC(C)C(=O)N(C)C2CCCCC2)cc1S(=O)(=O)N1CCCCC1 (stereo unspecified),-16.3,-1.2,-4.8,-11.1,-1.4,7.8
CCN(C(=O)CSc1nnc(NCc2ccccc2)s1)C1CCS(=O)(=O)C1 (stereo unspecified),-17.9,0.6,0.3,/,-2.4,-16.9
Fc1ccc(CNc2ncnc3c2cnn3-c2ccccc2)cc1,-6.0,-1.3,5.3,-2.1,-2.7,-11.5
Cc1ccc(C(=O)NC(=S)N(C)C2CCCCC2)cc1,-13.2,-1.8,0.2,-3.0,-1.0,/
CCN1CCN(S(=O)(=O)CC2(C)C3CCC2(C)C(=O)C3Br)CC1 (stereo unspecified),-6.7,-0.4,2.1,41.1*,-0.4,-3.1
CCN(CC)S(=O)(=O)c1ccc(N2CCN(C)CC2)c(NC(=O)COc2ccc(F)cc2Cl)c1,-27.3,-2.5,-5.1,-1.6,-9.0,?
CC(=O)NC1=NN(C(C)=O)C(C)(c2ccco2)S1 (stereo unspecified),-6.2,-0.1,3.0,-3.3,-0.2,51.1*
CN(CC(=O)Nc1ccc(F)cc1)C(=O)c1cn(-c2ccccc2)nc1-c1cccs1,-12.3,-1.4,2.6,31.4*,-0.1,-1.7
O=C(CNc1cccc2ccccc12)N/N=C/C(Br)=C/c1ccccc1,0.2,-1.4,30.8*,-2.8,0.6,19.9
CCN1C(=O)[C@H]2[C@@H](c3ccc(-c4ccc(Cl)c(Cl)c4)cc3)N3CCCC[C@@]3(C(=O)OC)[C@H]2C1=O,-9.9,-1.1,1.2,34.6*,-0.6,-2.6
CCCCNC(=O)C1(C)CCN1C(=O)c1cccnc1Oc1ccccc1 (stereo unspecified),/,/,2.1,/,/,23.4
SMILES,PvdQ inh,CAL PDZ FP-1,Glyco luc inh,CAL PDZ FP-2,CDK5 p35 inh,Vif inh
COC(=O)c1ccccc1-c1ccc(/C=N/NC(=O)c2cc3ccccc3o2)o1,-6.9,-6.5,0.5,-8.5,1.3,-8.2
COc1cccc(C(=O)NCCOc2cc(C)cc(C)c2)c1,-10.1,-2.2,3.9,38.4*,0.8,-0.3
CC(=O)Nc1ccc(NC(=O)c2ccc(OCc3c(C)noc3C)cc2)cc1,5.7,0.2,1.6,-4.5,-0.4,60.4*
CCC(=O)c1ccc(N2CCCCC2)c(F)c1,-9.4,-1.5,0.6,161.3*,1.1,1.1
COc1ccc(CCNC(=O)c2cc3c(F)cccc3s2)cc1OC,-14.5,-1.7,0.1,69.9*,-0.1,-15.1
CCOC(=O)N1CCN(CC(=O)Nc2nnc(C(F)(F)F)s2)CC1,-14.5,-0.4,2.5,-5.4,-0.6,6.6
CCOC(=O)C1=C(C)NC(C)=C(C(=O)OCC)C1C(=O)OCC(=O)NCc1ccccc1OC,-7.8,-0.5,2.3,87.9*,-0.2,-4.2
NC(=O)CC(NC(=O)Cc1ccc(Cl)cc1)c1ccc(NC2CC3CCC2C3)c([N+](=O)[O-])c1 (stereo unspecified),6.6,0.0,37.1*,-1.7,-0.6,-13.6
Cc1ccc2[nH]c3c(c2c1)CN(C(=O)CN1CCCc2ccccc21)CC3,-6.8,-1.4,0.8,58.4*,/,3.4
CCC(C)NC(=S)Nc1ccc(C(=O)OC)cc1 (stereo unspecified),-23.3,0.2,-0.6,-3.5,-2.3,-11.4
O=S(=O)(NN=C1CCCCCCC1)c1ccccc1,/,/,2.5,/,/,0.0
CCOc1ccc(Cl)cc1S(=O)(=O)N1CCC(C(=O)NCc2ccco2)CC1,-18.3,-1.1,1.5,98.4*,0.0,1.1
CC1CN(C(=S)Nc2ccccc2)N(c2ccccc2)C1 (stereo unspecified),-14.0,-1.0,1.0,67.1*,0.5,2.4
COc1ccc(-c2csc(NC(C)c3nc4cc(C(F)(F)F)ccc4n3CCOCCO)n2)cc1 (stereo unspecified),-6.4,-0.5,-0.1,-0.3,0.6,2.2
C#CCOCCOCCOCCNc1nc(N2CCN(C(=O)CCCCCCCCCCNC(=O)[C@H](CCCCN)n3cc(CCCC(=O)O)nn3)CC2)nc(N2CCN(C(=O)CCCCCCCCCCNC(=O)[C@H](CCCN=C(N)N)n3cc(C[C@@H](C)CC)nn3)CC2)n1,-12.1,-1.5,0.5,-9.4,1.7,12.2
Cc1nc(NCCCN2CCOCC2)c2cnn(-c3ccccc3)c2n1,-9.4,-0.6,1.7,36.0*,-0.6,10.7
CCN=c1scc(-c2ccc3c(c2)NC(=O)CO3)n1N=C1CCCC1,5.5,-1.4,-6.2,-4.5,-1.1,53.8*!
Cc1ccc(-c2cc(-c3c(C)nn(C)c(=O)c3N)[nH]n2)cc1,-15.3,0.2,-0.8,41.5*,-1.1,-7.8
Cn1c(=O)c2[nH]c(NN=Cc3ccccc3)nc2n(C)c1=O,-2.5,1.3,9.0,94.3*,-0.4,-2.4
CCOc1ccc(N2C(=O)Nc3ccccc3C2(O)C(=O)N2CCN(c3ccccn3)CC2)cc1 (stereo unspecified),-11.6,0.3,27.2*,-1.2,-2.2,-1.8
